# Key:
# HCT116 cells [1] = assay: Live-cell imaging growth analysis; type: cell-based, human; settings: ∆PHRF1 HCT116 cells, complemented; no zeocin; Incucyte, one week; n = 3
# Procedure, shortened: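 Control+EV, ∆PHRF1+EV and WT- or P221L-complemented ∆PHRF1 lines were grown in McCoy's 5A with 10% FBS and penicillin/streptomycin at 37°C, 5% CO₂. They were harvested near 70% confluence and seeded at 1,000 cells/well in biological triplicate. Imaging began immediately: every 4 h for one week, 10X objective, four fields per well. Confluence was scored as percentage of area occupied by cells.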
# HCT116 cells [2] = assay: Colony formation assay under zeocin; type: cell-based, human; settings: ∆PHRF1 HCT116 cells, complemented; effect greater with WT than P221L
# Procedure, shortened: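 Cells were Control+EV, ∆PHRF1+EV, and ∆PHRF1 complemented with 3XFlag-PHRF1 WT or P221L. They were harvested near 70% confluence and seeded at 500 cells/well in biological triplicate, then left to adhere overnight at 37°C. Medium was replaced with zeocin at 0, 0.375, 0.75 and 1.5 µg/mL for 9 days undisturbed. Cells were fixed in 4% formaldehyde and stained with 0.5% crystal violet; growth area was measured per imaged well.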
# [3] = target: unmodified biotinylated nucleosome (EpiCypher) (human) (UniProt P68431); assay: BLI
# [4] = test system: HeLa cells (control and ∆PHRF1); assay: Zeocin DNA damage recovery assay, γH2A.X intensity/nucleus, HeLa; type: cell-based, human; settings: qGAM; 50 μg/mL zeocin 30 minutes, washout 0-26 h; p-value 4.79x10-5 (Wald)
# [5] = test system: differentially modified biotinylated nucleosomes; assay: Nucleosome pulldown assay; type: binding; settings: 2.5 pmol protein, 12.5 pmol nucleosomes, pH 7.5, 4°C overnight
# Procedure, shortened: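 Binding buffer: 50 mM Tris-HCl pH 7.5, 150 mM NaCl, 0.5% BSA, 0.1% NP-40, 10% glycerol. GST-PHRF1 RP, PHD or RP(P221L) was mixed with the modified biotinylated nucleosomes. Beads were washed three times in binding buffer, 5 min each at 4°C with rotation, then taken up in SDS loading dye. Immunoblots used anti-GST for PHRF1 and anti-H3 for nucleosome presence.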
# H3 (1–20)-FAM = assay: Histone peptide fluorescence polarization; type: binding; settings: protein 50 to 0.0061 μM, pH 8.0, KD n.d.
# GST-PHRF1^RP(P221L) = assay: Histone peptide microarray with GST-PHRF1^RP; type: binding, human; settings: over 300 differentially-modified histone peptides
# [6] = test system: biotinylated unmodified nucleosomes; assay: Biolayer interferometry; type: binding; settings: BLI; protein 25 to 1.625 μM; pH 7.0; 37°C; KD n.d.
# [7] = test system: differentially modified biotinylated nucleosomes; assay: dCypher nucleosome alphascreen binding assay; settings: GST-PHRF1^RP 3 nM, nucleosomes 10 nM, duplicate
molecule,measurement,setting,value
3XFlag-PHRF1^WT: N-terminally 3XFlag-tagged PHRF1 expressed by lentivirus in HCT116 ∆PHRF1 cells,"rescue of growth under normal conditions, in words",HCT116 cells [1],largely rescued the growth defects
same,"rescue of colony growth at 0.375 μg/mL zeocin, in words",HCT116 cells [2],partial rescue of growth
3XFlag-PHRF1^P221L: 3XFlag-tagged PHRF1 P221L mutant expressed by lentivirus in HCT116 ∆PHRF1 cells,"rescue of growth under normal conditions, in words",HCT116 cells [1],partially rescuing the growth phenotype
same,"rescue of colony growth at 0.375 μg/mL zeocin, in words",HCT116 cells [2],partial rescue of growth
"GST-PHRF1^RP (RING-PHD region of PHRF1, residues 107-232) (from UniProt Q9P1Y6 107-232) (domain or fragment)",Kd,[3],1.01 µM
"Cc1c(N)nc([C@H](CC(N)=O)NC[C@H](N)C(N)=O)nc1C(=O)N[C@H](C(=O)N[C@H](C)[C@@H](O)[C@H](C)C(=O)N[C@H](C(=O)NCCC1=N[C@@H](c2nc(C(=O)NCCCCN=C(N)N)cs2)CS1)[C@@H](C)O)[C@@H](O[C@@H]1O[C@@H](CO)[C@@H](O)[C@H](O)[C@@H]1O[C@H]1O[C@H](CO)[C@@H](O)[C@H](OC(N)=O)[C@@H]1O)c1cnc[nH]1 [zeocin, phleomycin D1]","Parametric Coefficient, γH2A.X intensity/nucleus, ∆PHRF1 vs Control",[4],−345.25
"GST-PHRF1^RP(P221L): GST-PHRF1^RP with P221 mutated to leucine (protein, left off: GST, end not stated, kept) SCPICLNAFRDQAVGTPENCAHYFCLDCIVEWSKNANSCPVDRTLFKCICIRAQFGGKILRKIPVENTKASEEEEDPTFCEVCGRSDREDRLLLCDGCDAGYHMECLDPPLQEVLVDEWFCPECAA","nucleosome interaction of P221L mutant, in words",[5],abolished all nucleosome interaction
same,"binding to H3 1–20(FAM), in words",H3 (1–20)-FAM,little to no observable binding
same,"binding to histone peptides, in words",GST-PHRF1^RP(P221L),virtually no binding to any histone peptide on the microarray
same,"binding to nucleosomes, in words",[6],no detectable binding to nucleosomes
"GST-PHRF1^RP: GST-tagged PHRF1 RING-PHD region, residues 107–232 of PHRF1 (protein, left off: GST, end not stated, kept) SCPICLNAFRDQAVGTPENCAHYFCLDCIVEWSKNANSCPVDRTLFKCICIRAQFGGKILRKIPVENTKASEEEEDPTFCEVCGRSDREDRLLLCDGCDAGYHMECLDPPLQEVPVDEWFCPECAA","nucleosome binding, H3K9me3 versus unmodified, in words",[7],heightened binding

# Reference: article PMC11601626 (bioRxiv, 2024)
